In ChEMBL document CHEMBL1136770, “The pharmacophore of short cationic antibacterial peptides” (2003):
≈ marks a conversion by molar mass, not a printed value. Non-standard residues stand in square brackets, D forms with d. Residues, ends and D or L forms follow the SMILES beside them. *: point of attachment. OBn = c1ccc(CO*)cc1

What was measured:
Assay type in all cases: functional
Escherichia coli = test: Minimum inhibitory concentration against Escherichia coli
In short: (§1)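 Broth microdilution, inoculum 2 × 10⁶ cfu/mL, in 1% Bacto Peptone water, overnight at 37 °C. At least three independent dilutions tested in parallel. Gentamicin susceptibility run as internal standard.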

Staphylococcus aureus [1] = test: Minimum inhibitory concentration against Staphylococcus aureus; in short: as §1
Staphylococcus aureus [2] = test: Minimum inhibitory concentration against methicillin-resistant Staphylococcus aureus (ATCC 33591)
[3] = system: Staphylococcus epidermidis; test: Minimum inhibitory concentration against methicillin-resistant Staphylococcus epidermidis (ATCC 27626)

Row | Compound | MIC (Escherichia coli) | MIC (Staphylococcus aureus [1]) | MIC (Staphylococcus aureus [2]) | MIC [3]
1 | NC(N)=NCCC[C@H](NC(=O)[C@H](N)Cc1c[nH]c2ccccc12)C(=O)N[C@@H](Cc1c[nH]c2ccccc12)C(=O)OCc1ccccc1 | 75 µg/mL (≈ 118 µM) | 20 µg/mL (≈ 31.4 µM) | 20 µg/mL (≈ 31.4 µM) | 10 µg/mL (≈ 15.7 µM)
2 | NC(N)=NCCC[C@H](NC(=O)[C@H](Cc1c[nH]c2ccccc12)NC(=O)[C@@H](N)CCCN=C(N)N)C(=O)N[C@@H](Cc1c[nH]c2ccccc12)C(=O)OCc1ccccc1 | 50 µg/mL (≈ 63.1 µM) | 2.5 µg/mL (≈ 3.15 µM) | 2.5 µg/mL (≈ 3.15 µM) | 2.5 µg/mL (≈ 3.15 µM)
3 | COC(=O)[C@H](CCCN=C(N)N)NC(=O)[C@H](Cc1c[nH]c2ccccc12)NC(=O)[C@H](Cc1c[nH]c2ccccc12)NC(=O)[C@@H](N)CCCN=C(N)N (H-RWWR-OMe) | > 200 µg/mL | 75 µg/mL (≈ 105 µM) | 50 µg/mL (≈ 69.7 µM) | 15 µg/mL (≈ 20.9 µM)
4 | NC(=O)[C@H](Cc1c[nH]c2ccccc12)NC(=O)[C@H](CCCN=C(N)N)NC(=O)[C@H](CCCN=C(N)N)NC(=O)[C@@H](N)Cc1c[nH]c2ccccc12 (H-WRRW-NH2) | > 200 µg/mL | 200 µg/mL (≈ 285 µM) |  | 
5 | NC(N)=NCCC[C@H](N)C(=O)N[C@@H](Cc1c[nH]c2ccccc12)C(=O)N[C@H](CCCN=C(N)N)C(=O)N[C@H](Cc1c[nH]c2ccccc12)C(=O)OCc1ccccc1 | 75 µg/mL (≈ 94.6 µM) | 5 µg/mL (≈ 6.31 µM) | 2.5 µg/mL (≈ 3.15 µM) | 2.5 µg/mL (≈ 3.15 µM)
6 | NC(N)=NCCC[C@@H](N)C(=O)N[C@@H](Cc1c[nH]c2ccccc12)C(=O)OCc1ccccc1 | > 200 µg/mL | 25 µg/mL (≈ 55.5 µM) | 25 µg/mL (≈ 55.5 µM) | 25 µg/mL (≈ 55.5 µM)
7 | H-WRWRW-NH2 | 15 µg/mL | 10 µg/mL |  | 
8 | NC(N)=NCCC[C@H](N)C(=O)N[C@@H](Cc1ccccc1)C(=O)OCc1ccccc1 | > 200 µg/mL | 200 µg/mL (≈ 486 µM) | 200 µg/mL (≈ 486 µM) | 75 µg/mL (≈ 182 µM)
9 | NC(N)=NCCC[C@H](NC(=O)[C@@H](N)Cc1c[nH]c2ccccc12)C(=O)OCc1ccccc1 (H-Trp-Arg-OBn) | > 200 µg/mL | 200 µg/mL (≈ 444 µM) | 75 µg/mL (≈ 166 µM) | 75 µg/mL (≈ 166 µM)
10 | COC(=O)[C@H](CCCN=C(N)N)NC(=O)[C@H](Cc1c[nH]c2ccccc12)NC(=O)[C@@H](N)Cc1c[nH]c2ccccc12 (H-Trp-Trp-Arg-OMe) | > 200 µg/mL | > 200 µg/mL | 200 µg/mL (≈ 357 µM) | 100 µg/mL (≈ 178 µM)
11 | NCCCC[C@H](N)C(=O)N[C@H](Cc1c[nH]c2ccccc12)C(=O)OCc1ccccc1 (H-Lys-[dW]-OBn) | > 200 µg/mL | 75 µg/mL (≈ 178 µM) | 50 µg/mL (≈ 118 µM) | 25 µg/mL (≈ 59.2 µM)
12 | COC(=O)[C@H](CCCN=C(N)N)NC(=O)[C@H](Cc1c[nH]c2ccccc12)NC(=O)Cc1c[nH]c2ccccc12 | 200 µg/mL (≈ 376 µM) | 200 µg/mL (≈ 376 µM) |  | 
13 | H-WRWRY-NH2 | 100 µg/mL | 50 µg/mL |  | 
14 | H-WWRRRW-NH2 | 25 µg/mL | 10 µg/mL |  | 
15 | NC(N)=NCCC[C@H](NC(=O)[C@@H](N)Cc1c[nH]c2ccccc12)C(=O)N[C@@H](Cc1c[nH]c2ccccc12)C(=O)OCc1ccccc1 | 75 µg/mL (≈ 118 µM) | 5 µg/mL (≈ 7.85 µM) | 5 µg/mL (≈ 7.85 µM) | 5 µg/mL (≈ 7.85 µM)
16 | H-RWWWRR-NH2 | 25 µg/mL | 5 µg/mL |  | 
17 | NC(=O)[C@H](CCCN=C(N)N)NC(=O)[C@H](Cc1c[nH]c2ccccc12)NC(=O)[C@H](Cc1c[nH]c2ccccc12)NC(=O)[C@@H](N)CCCN=C(N)N (H-RWWR-NH2) | > 200 µg/mL | 100 µg/mL (≈ 142 µM) |  | 
18 | H-WRYRW-NH2 | 100 µg/mL | 50 µg/mL |  | 
19 | NC(N)=NCCC[C@@H](N)C(=O)N[C@H](Cc1c[nH]c2ccccc12)C(=O)OCc1ccccc1 | > 200 µg/mL | 50 µg/mL (≈ 111 µM) | 50 µg/mL (≈ 111 µM) | 20 µg/mL (≈ 44.4 µM)

Row | Compound | MIC (Escherichia coli) | MIC (Staphylococcus aureus [1]) | MIC (Staphylococcus aureus [2]) | MIC [3]
20 | N=C(N)NCCC[C@H](NC(=O)C1CCCCC1)C(=O)N[C@@H](Cc1c[nH]c2ccccc12)C(=O)OCc1ccccc1 | 200 µg/mL (≈ 357 µM) | 25 µg/mL (≈ 44.6 µM) |  | 
21 | COC(=O)[C@H](CCCN=C(N)N)NC(=O)[C@H](Cc1c[nH]c2ccccc12)NC(=O)C1CCCCC1 | > 200 µg/mL | > 200 µg/mL |  | 
22 | NC(N)=NCCC[C@@H](NC(=O)[C@H](N)Cc1c[nH]c2ccccc12)C(=O)N[C@H](Cc1c[nH]c2ccccc12)C(=O)OCc1ccccc1 | 75 µg/mL (≈ 118 µM) | 5 µg/mL (≈ 7.85 µM) | 5 µg/mL (≈ 7.85 µM) | 5 µg/mL (≈ 7.85 µM)
23 | H-RWRWRW-NH2 | 5 µg/mL | 5 µg/mL |  | 
24 | NC(=O)[C@H](CCCN=C(N)N)NC(=O)[C@H](Cc1c[nH]c2ccccc12)NC(=O)[C@H](CCCN=C(N)N)NC(=O)[C@@H](N)Cc1c[nH]c2ccccc12 (H-WRWR-NH2) | > 200 µg/mL | 200 µg/mL (≈ 285 µM) |  | 
25 | H-RWRWR-NH2 | 200 µg/mL | 25 µg/mL |  | 
26 | COC(=O)[C@H](CCCN=C(N)N)NC(=O)[C@H](Cc1c[nH]c2ccccc12)NC(=O)[C@H](CCCN=C(N)N)NC(=O)[C@@H](N)Cc1c[nH]c2ccccc12 (H-WRWR-OMe) | > 200 µg/mL | > 200 µg/mL | 100 µg/mL (≈ 139 µM) | 75 µg/mL (≈ 105 µM)
27 | N=C(N)NCCC[C@H](NC(=O)Cc1c[nH]c2ccccc12)C(=O)N[C@@H](Cc1c[nH]c2ccccc12)C(=O)OCc1ccccc1 | 150 µg/mL (≈ 247 µM) | 20 µg/mL (≈ 32.9 µM) |  | 
28 | NC(N)=NCCC[C@H](N)C(=O)N[C@@H](Cc1c[nH]c2ccccc12)C(=O)OCc1ccccc1 | > 200 µg/mL | 15 µg/mL (≈ 33.3 µM) | 15 µg/mL (≈ 33.3 µM) | 10 µg/mL (≈ 22.2 µM)
29 | NCCCC[C@H](N)C(=O)N[C@@H](Cc1c[nH]c2ccccc12)C(=O)OCc1ccccc1 (H-Lys-Trp-OBn) | > 200 µg/mL | 50 µg/mL (≈ 118 µM) | 25 µg/mL (≈ 59.2 µM) | 25 µg/mL (≈ 59.2 µM)
30 | NC(N)=NCCC[C@H](NC(=O)[C@@H](N)Cc1ccccc1)C(=O)OCc1ccccc1 (H-Phe-Arg-OBn) | > 200 µg/mL | > 200 µg/mL | 200 µg/mL (≈ 486 µM) | 200 µg/mL (≈ 486 µM)
31 | H-RRRWWW-NH2 | 5 µg/mL | 5 µg/mL |  | 
32 | H-WRWRWR-NH2 | 10 µg/mL | 7.5 µg/mL |  | 
33 | NC(=O)[C@H](Cc1c[nH]c2ccccc12)NC(=O)[C@H](CCCN=C(N)N)NC(=O)[C@@H](N)Cc1c[nH]c2ccccc12 (H-Trp-Arg-Trp-NH2) | > 200 µg/mL | 100 µg/mL (≈ 183 µM) |  | 
34 | NC(=O)[C@H](CCCN=C(N)N)NC(=O)[C@H](Cc1c[nH]c2ccccc12)NC(=O)[C@@H](N)CCCN=C(N)N (H-Arg-Trp-Arg-NH2) | > 200 µg/mL | > 200 µg/mL |  | 
35 | NC(N)=NCCC[C@H](N)C(=O)N[C@H](Cc1c[nH]c2ccccc12)C(=O)OCc1ccccc1 | > 200 µg/mL | 50 µg/mL (≈ 111 µM) | 50 µg/mL (≈ 111 µM) | 25 µg/mL (≈ 55.5 µM)
36 | COC(=O)[C@H](CCCN=C(N)N)NC(=O)[C@@H](N)Cc1c[nH]c2ccccc12 (H-Trp-Arg-OMe) | > 200 µg/mL | > 200 µg/mL | > 200 µg/mL | > 200 µg/mL
37 | NCCCC[C@@H](N)C(=O)N[C@@H](Cc1c[nH]c2ccccc12)C(=O)OCc1ccccc1 (H-[dK]-Trp-OBn) | > 200 µg/mL | 75 µg/mL (≈ 178 µM) | 50 µg/mL (≈ 118 µM) | 25 µg/mL (≈ 59.2 µM)
